TRPC4 act: activators of mouse TRPC4 channel, primary screen, Fluo4 calcium, HEK293 TRPC4beta/mu-opioid cells. Fluo4 calcium fluorescence; stronger effect = higher value. actives 0.49% (n = 310,000). B-score at 10 µM. Short transient receptor potential channel 4 (Mus musculus), Q9QUQ5;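 active means B-score above 5 SD of library B-scores, and initial fluorescence ratio not above library mean plus 5 SD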;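 further: positive B-score marks a calcium rise read as TRPC4 activation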
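Incubation: 45 min room-temperature Fluo4 loading, 110 s read / System: HEK293 cells stably co-expressing mouse TRPC4beta and mu-opioid receptor / Signal: Fluo4 fluorescence, kinetic / Control set: buffer (low) and maximal DAMGO (high) / Measure: integrated baseline-normalised fluorescence ratio, converted to per-well B score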
TRPC4 potent: positive allosteric modulators of TRPC4, primary screen, cell-based, mouse TRPC4beta, HEK293 mu-opioid, Fluo-4 calcium; Short transient receptor potential channel 4 (Mus musculus), Q9QUQ5; DAMGO EC20, Fluo-4 Ca2+ flux; stronger effect = higher value; B-score at 10 µM; actives 0.42% (n = 310,000); AID 2227, 2009;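 active means B-score of calcium response area above 5 SD of library B-scores, with initial fluorescence ratio within 5 SD of library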;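 further: B-score of integrated fluorescence ratio over time as area under calcium response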
TRPC4 block: inhibitors of mouse TRPC4 channel, primary screen, Fluo4 calcium, HEK293 TRPC4beta/mu-opioid cells; Short transient receptor potential channel 4 (Mus musculus), Q9QUQ5; DAMGO-evoked Fluo4 calcium flux; stronger effect = lower value; B-score at 10 µM; actives 0.39% (n = 300,000); AID 2247, 2010;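 active means B-score over 3 SD under the library average, no early fluorescence shift, positive overall ratio signal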
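Assay system – HEK293 line stably carrying TRPC4beta and mu-opioid receptor · Doses – single dose · Detection – Fluo4 calcium-dye fluorescence, kinetic read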
TRPC6 act: mouse TRPC6 channel activators, primary screen, cell-based, HEK293, membrane potential dye; Short transient receptor potential channel 6 (Mus musculus), Q61143; HEK293-TRPC6 membrane potential dye fluorescence; stronger effect = higher value; B-score at 10 µM; actives 0.13% (n = 310,000);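 active means B-score of the integrated fluorescence ratio above library mean plus 3 SD, and starting fluorescence ratio within library mean plus 5 SD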;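 further: higher score means more depolarization so channel activation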
TRPC6 inh: mouse TRPC6 channel inhibitors, primary screen, cell-based, HEK293, membrane potential dye; ACh-evoked depolarization; stronger effect = lower value; AID 2553, 2010; B-score at 10 µM; actives 1.1% (n = 310,000);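 active means B-score under library mean minus 3 SD, initial fluorescence not abnormally high, positive integrated signal ratio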;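 further: B-score derived from integrated fluorescence ratio over the kinetic read; more negative B-score means stronger inhibition of depolarization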
An asterisk follows results filed as active. In the library only some 2.3% were active in any assay of this set; here they are far more common.

Screening Cc1cc(N2CCN(c3cccc(C(F)(F)F)c3)CC2)n2ncnc2n1 returned TRPC4 act inactive, TRPC4 potent inactive, TRPC4 block inactive, TRPC6 act inactive and TRPC6 inh inactive.
O=S(=O)(NCc1cc(-c2ccccc2Cl)no1)c1ccc(Cl)cc1 was read as TRPC4 act inactive, TRPC4 potent 10*, TRPC4 block inactive, TRPC6 act inactive and TRPC6 inh inactive.
Screening CC[C@@H](C)[C@H](CNC)NC[C@@H](Cc1cccc2ccccc12)NCCc1cccc(C(F)(F)F)c1 returned TRPC4 act 97*, TRPC4 potent inactive, TRPC4 block inactive, TRPC6 act inactive and TRPC6 inh inactive.
CC(=O)Nc1ccc(S(=O)(=O)Nc2nnc(CC(C)(C)C)s2)cc1 was read as TRPC4 act inactive, TRPC4 potent inactive, TRPC4 block inactive, TRPC6 act inactive and TRPC6 inh inactive.
Screening CN(C)c1nc(N/N=C/c2c[nH]c3ccccc23)nc(N2CCOCC2)n1 returned TRPC4 act inactive, TRPC4 potent inactive, TRPC4 block inactive, TRPC6 act inactive and TRPC6 inh inactive.
`CCOC(=O)c1nnn2c1nc(N1CCCCC1)c1ccccc12` gave TRPC4 act inactive, TRPC4 potent inactive, TRPC4 block inactive, TRPC6 act inactive and TRPC6 inh inactive.
For COC(=O)CCCCCN1C(=O)/C(=C\c2ccncc2)SC1=S the results were TRPC4 act inactive, TRPC4 potent 10*, TRPC4 block inactive, TRPC6 act inactive and TRPC6 inh inactive.
`Cn1c(=O)c2c(nc(N3CCCCCC3)n2CC(O)COc2ccccc2)n(C)c1=O` (stereo not given) gave TRPC4 act inactive, TRPC4 potent inactive, TRPC4 block inactive, TRPC6 act inactive and TRPC6 inh inactive.
COc1cccc(F)c1C(C[N+](=O)[O-])c1c(N)n(C)c(=O)n(C)c1=O (stereo not given) was read as TRPC4 act inactive, TRPC4 potent inactive, TRPC4 block inactive, TRPC6 act inactive and TRPC6 inh inactive.
For Cc1cccc(C)c1-n1cccc1/C=C1\SC(=S)N(c2cccc(C(=O)O)c2)C1=O the results were TRPC4 act inactive, TRPC4 potent inactive, TRPC4 block -7*, TRPC6 act inactive and TRPC6 inh inactive.
`O=C(CSc1nnc(C2CC2)n1CC1CCCO1)Nc1cccc(Cl)c1` (stereo not given) gave TRPC4 act inactive, TRPC4 potent inactive, TRPC4 block inactive, TRPC6 act inactive and TRPC6 inh inactive.
Cc1cccc(NC(=O)CSc2nnc(-c3cc(C)n(-c4ccccc4)c3C)o2)c1C was read as TRPC4 act inactive, TRPC4 potent inactive, TRPC4 block -7*, TRPC6 act inactive and TRPC6 inh inactive.
`Cc1ccc2nc3c(c(C(=O)O)c2c1)CCC3` gave TRPC4 act inactive, TRPC4 potent inactive, TRPC4 block inactive, TRPC6 act inactive and TRPC6 inh inactive.
`FC(F)C(F)(F)c1cc(-c2ccc(Cl)cc2)n[nH]1` gave TRPC4 act 50*, TRPC4 potent inactive, TRPC4 block inactive, TRPC6 act inactive and TRPC6 inh inactive.
For CC(C)COc1ccc(C(=S)N2CCCC2)cc1 the results were TRPC4 act inactive, TRPC4 potent inactive, TRPC4 block inactive, TRPC6 act inactive and TRPC6 inh inactive.
For N#Cc1ccc(-c2ccccc2)nc1SCCN1CCOCC1 the results were TRPC4 act inactive, TRPC4 potent 20*, TRPC4 block inactive, TRPC6 act inactive and TRPC6 inh inactive.
For COc1ccc(NC2=Nc3cccc4cccc2c34)cc1OC the results were TRPC4 act inactive, TRPC4 potent inactive, TRPC4 block inactive, TRPC6 act inactive and TRPC6 inh inactive.
COc1ccc(Nc2nc(Cl)c(C=O)s2)cc1 was read as TRPC4 act inactive, TRPC4 potent inactive, TRPC4 block inactive, TRPC6 act inactive and TRPC6 inh inactive.
Screening COc1ccc(C2CCCN2C(=S)Nc2cccc(Cl)c2C)cc1OC (stereo not given) returned TRPC4 act inactive, TRPC4 potent inactive, TRPC4 block inactive, TRPC6 act inactive and TRPC6 inh inactive.
For O=C(Nc1cnccn1)Nc1ccccc1F the results were TRPC4 act inactive, TRPC4 potent inactive, TRPC4 block inactive, TRPC6 act inactive and TRPC6 inh inactive.
For O=C(N/N=C/c1ccccc1[N+](=O)[O-])c1cnccn1 the results were TRPC4 act inactive, TRPC4 potent 20*, TRPC4 block inactive, TRPC6 act inactive and TRPC6 inh inactive.
NCC(c1ccc(Cl)cc1Cl)c1c[nH]c2ccccc12 (stereo not given) was read as TRPC4 act inactive, TRPC4 potent 26*, TRPC4 block inactive, TRPC6 act inactive and TRPC6 inh inactive.
CC(C)(CSc1ccccn1)NS(=O)(=O)c1ccc(Cl)cc1 was read as TRPC4 act inactive, TRPC4 potent 10*, TRPC4 block inactive, TRPC6 act inactive and TRPC6 inh inactive.
NC(=O)Cc1nc(-c2ccccc2)cs1 was read as TRPC4 act inactive, TRPC4 potent inactive, TRPC4 block inactive, TRPC6 act inactive and TRPC6 inh inactive.
Screening CCN1CCN(c2nc(C)c3c(n2)CC(C)CC3=O)CC1 (stereo not given) returned TRPC4 act inactive, TRPC4 potent 15*, TRPC4 block inactive, TRPC6 act inactive and TRPC6 inh inactive.
CC(=O)OCCN1CCN(C(=O)CN2C(=O)NC(c3ccccc3)(c3ccccc3)C2=O)CC1 was read as TRPC4 act inactive, TRPC4 potent inactive, TRPC4 block inactive, TRPC6 act inactive and TRPC6 inh inactive.
NC(=S)Nc1cc2ccccc2c2ccccc12 was read as TRPC4 act inactive, TRPC4 potent 14*, TRPC4 block inactive, TRPC6 act inactive and TRPC6 inh inactive.
`CCOc1ccc(NC(C(=O)Nc2cccc(C(C)=O)c2)c2ccccc2)cc1` (stereo not given) gave TRPC4 act inactive, TRPC4 potent inactive, TRPC4 block inactive, TRPC6 act inactive and TRPC6 inh inactive.
CCn1c(N2CCN(C(=O)/C=C/c3ccccc3)CC2)nc2ccccc21 was read as TRPC4 act 94*, TRPC4 potent inactive, TRPC4 block inactive, TRPC6 act inactive and TRPC6 inh inactive.
